Measured values from paper PMC3828522 (Genes & Development, 2013).
Where a chain is given by its changes, count along the chain named. Names may count otherwise.

B1: Pho: full-length Drosophila Pleiohomeotic, PRE-binding PcG protein (protein, UniProt Q8ST83 1-520, looked up)
chain: MAYERFGIILQSEQYDEDIGNTKVNQKMNEGNHYDLHRKNAFDRIIHSESKKGDNVINYNIHENDKIKAADNIFSSKLKMNPNMSYEMNINCFKNIGYGENQETSKVLTNSLSNNDINTEESGVVDKNSPFLTLGTTILNSNGKSRRWEQKLVHIKTMEGEFSVTMWASGISDDEYSGSDQIVGASDLLKGKEEFGIDGFTSQQNKEYQKMESKFTNAQTLEMPHPISSVQIMDHLIKERGNLSQENNISERILSKTTLSFEEPILLPDSSSIELVNETAAMTINNHRTLSNHTGNTGDLHALPSSVPFRIGLHEGQVNDCLSTISQSTHQDNTDSTGCGEMNLSEVTVSYTNDKKIACPHKGCNKHFRDSSAMRKHLHTHGPRVHVCAECGKAFVESSKLKRHQLVHTGEKPFQCTFEGCGKRFSLDFNLRTHVRIHTGDRPFVCPFDACNKKFAQSTNLKSHILTHAKAKRNTSISGKSGCSNAESNSQSEDTSANYVKVELQDSVTENHVPFVVYAD
modifications: full-length
B2: Sfmbt 4MBT domain: four malignant brain tumor (4MBT) domain of Drosophila Sfmbt (protein, UniProt Q9VK33 532-980, looked up, fragment)
chain: PTHSYDWLPRLSKENFNAAPVTCFPHAPGCEVWDNLGVGMKVEVENTDCDSIEVIQPGQTPTSFWVATILEIKGYKALMSYEGFDTDSHDFWVNLCNAEVHSVGWCATRGKPLIPPRTIEHKYKDWKDFLVGRLSGARTLPSNFYNKINDSLQSRFRLGLNLECVDKDRISQVRLATVTKIVGKRLFLRYFDSDDGFWCHEDSPIIHPVGWATTVGHNLAAPQDYLERMLAGREAMIEVHEDDATIELFKMNFTFDEYYSDGKTNSFVEGMKLEAVDPLNLSSICPATVMAVLKFGYMMIRIDSYQPDASGSDWFCYHEKSPCIFPAGFCSVNNISVTPPNGYDSRTFTWEGYLRDTGAVAAGQHLFHRIIPDHGFEVGMSLECADLMDPRLVCVATVARVVGRLLKVHFDGWTDEYDQWLDCESADIYPVGWCVLVNHKLEGPPRVAH
modifications: 4MBT domain
B3: Sfmbt^G635K/A638E: full-length Sfmbt with G635K/A638E mutations (protein)
chain: MNPSELRMMWMSSQYNSERITLEDAATLLGHPTVGLSVMEDLSAHQPTLDMNPMMSLMGGDFTGQAAATAAALGVQPGTLIATNSNNLYGFAHMGGLQQQLLQQSAAAAVFQNYAEAMDNDVENGMVGMAMEAVVDDDDQVYGQRDNNFDDNGSELEPKQEIINIDDFVMMNEDNNSYDGTDFMTSSDKDISQSSSSCMAQMPGSLGVPGVEHDLLVPLPDGLLHHKLLGTTLVPAMGTLNGNAFGNIMVSTENTSSKQMQRTYSTAKGANSTATTATCSASTSSALRSQRKTRKIEPVNRPGLVLKTPIAYRGNIDPSVIPIQKDGMAVCKRCGAIGVKHTFYTKSRRFCSMACARGELYSLVLNTKMEGDQATTSSPDPGAGSESADLPGDQQQSQSDIELDLHAAHIKNANYRFRITDQSKITQLNSFGEPMSMGGDAAANNVQMAADETIAALNGGAVGDATAPGSTEEGASTPNSYLSAAPTPKALRLFKDIYPQDDLPQIPKYERLPVPCPQMEKIISIRRRMYDPTHSYDWLPRLSKENFNAAPVTCFPHAPGCEVWDNLGVGMKVEVENTDCDSIEVIQPGQTPTSFWVATILEIKGYKALMSYEGFDTDSHDFWVNLCNAEVHSVKWCETRGKPLIPPRTIEHKYKDWKDFLVGRLSGARTLPSNFYNKINDSLQSRFRLGLNLECVDKDRISQVRLATVTKIVGKRLFLRYFDSDDGFWCHEDSPIIHPVGWATTVGHNLAAPQDYLERMLAGREAMIEVHEDDATIELFKMNFTFDEYYSDGKTNSFVEGMKLEAVDPLNLSSICPATVMAVLKFGYMMIRIDSYQPDASGSDWFCYHEKSPCIFPAGFCSVNNISVTPPNGYDSRTFTWEGYLRDTGAVAAGQHLFHRIIPDHGFEVGMSLECADLMDPRLVCVATVARVVGRLLKVHFDGWTDEYDQWLDCESADIYPVGWCVLVNHKLEGPPRVAHQQAPKPAPKPKIQRKRKPKKGAAGGKTPTDNNTQSVKSRTIALKTTPHLPKLSIKLELKPEHHNAAFYENNQPEEEGDEEDPDADGDGDGSTSHISEQSTTQSSSDLIAGSGSGSGSASLVTLATGSNKTNSSATNNKYIPRLADIDSSEPHLELVPDTWNVYDVSQFLRVNDCTAHCDTFSRNKIDGKRLLQLTKDDIMPLLGMKVGPALKISDLIAQLKCKVNPGRARSHKTNKSPFL
B4: Sfmbt^G635K/A638E-CTAP: Sfmbt double point mutant with C-terminal TAP tag, expressed from transgene (protein)
chain: B3 chain
modifications: left off: TAP tag, C-terminal, kept
B5: Sfmbt-CTAP: wild-type Sfmbt with C-terminal tandem affinity purification tag, expressed from transgene (protein)
chain: B3 chain with K635G, E638A
modifications: left off: TAP tag, C-terminal, kept

What was measured:
[1] = test system: double-stranded Pho DNA-binding site; assay: EMSA, DNA binding; design: species or system Drosophila; details: ^32P end-labeled probe, protein without partner
Scm = assay: Pho:Scm complex formation in vitro; assay type: binding, Drosophila; details: Supplemental Fig. S5C
[2] = test system: Sfmbt 4MBT, Ser633 and Ser673 mutated into proline; assay: GST pull-down and SPR, Sfmbt Ser633/Ser673 to proline mutant; assay type: binding, Drosophila; details: relative to wild type
Method in brief: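 Mutant and wild-type 6xHis-tagged Sfmbt 4MBT expressed in E. coli. GST pull-down: GST-Pho spacer (E. coli, GST column plus gel filtration) on beads with 4MBT, 2 h at 4°C in 50 mM Tris-HCl, 150 mM NaCl, 1 mM DTT; three washes, boiled in Laemmli buffer.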

[3] = test system: Flag-tagged Pho (full-length); assay: Anti-Flag affinity purification of full-length Pho-Flag:Sfmbt complexes; assay type: binding, Drosophila; details: coimmunoprecipitation, full-length proteins, baculovirus system
Method in brief: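 Full-length Pho-Flag with wild-type or mutant Sfmbt expressed and purified in a baculovirus system. Cells lysed by three sonication cycles (30 bursts, 30 sec on ice each). Complexes isolated by anti-Flag affinity purification; bound proteins detected by Western blot with the indicated antibodies.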

endogenous Pho = assay: Pull-down of Sfmbt-CTAP proteins from embryo nuclear extracts; assay type: binding, Drosophila; details: nuclear extracts of 0- to 12-h-old embryos, IgG sepharose, Western blot
[4] = test system: Ubx misexpression in Sfmbt^1 homozygous cell clones; assay: Genetic rescue assay, repression of Ubx in Sfmbt^1 homozygous clones; assay type: in vivo, Drosophila; details: imaginal disc
PREs of PcG target genes = assay: ChIP of Sfmbt-CTAP proteins at PREs; assay type: in vivo, Drosophila
Method in brief: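 Sfmbt-CTAP transgenes (wild-type, G635K/A638E double mutant, ΔMBT1 truncation) expressed ubiquitously via daughterless-Gal4 in wild-type third instar larvae. Chromatin from imaginal discs and brains; TAP-tagged proteins immunoprecipitated with peroxidase anti-peroxidase via the protein A moiety. Triplicate ChIPs from three independent chromatin preparations per genotype. qPCR read-out given as mean percentage of input precipitated per region, ±SD.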

Molecule | mobility shift / association with DNA [1] | coimmunoprecipitation of endogenous Pho (endogenous Pho) | repression of Ubx in Sfmbt^1 mutant clones [4] | further results
B1 | induces a mobility shift | – | – | stable complex formation with Scm in vitro (Scm): fails to form a stable complex; binding affinity change, Ser633 and Ser673 to proline [2]: twofold decrease in the binding affinity
B2 | fails to stably associate with DNA | – | – | –
B3 | – | – | – | interaction with Flag-tagged Pho [3]: completely failed to interact
B4 | – | only poorly coimmunoprecipitated | severely compromised repressor activity | reduction of ChIP signals at Ubx PREs (PREs of PcG target genes): reduced only twofold to threefold
B5 | – | robustly coimmunoprecipitated | rescues repression of Ubx | –
